Reference: ChEMBL document CHEMBL1142462, “Synthesis and in vitro biological evaluation of ring B abeo-sterols as novel inhibitors of Mycobacterium tuberculosis” (Bioorg Med Chem Lett, 2008)
In brackets after ≈: the same amount, converted by molar mass.

Columns and labels:
[1] = tested on: Mycobacterium tuberculosis; assay: Antimycobacterial activity against Mycobacterium tuberculosis H37Rv by microplate alamar blue assay; format: functional
[2] = tested on: Vero; assay: Cytotoxicity against african green monkey Vero cells; format: cell-based; conditions: Chlorocebus sabaeus
Method in brief: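 Cytotoxicity tested on VERO cells (ATCC CCL-81) in parallel with the MIC work. Read-out is IC50 in μg/mL.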

[3] = tested on: Mycobacterium tuberculosis; assay: Antimycobacterial activity against Mycobacterium tuberculosis H37Rv at 64 ug/mL by microplate alamar blue assay; format: functional
[4] = tested on: Mycobacterium tuberculosis; assay: Antimycobacterial activity against Mycobacterium tuberculosis H37Rv at 32 ug/mL by microplate alamar blue assay; format: functional
[5] = tested on: Mycobacterium tuberculosis; assay: Antimycobacterial activity against Mycobacterium tuberculosis H37Rv at 16 ug/mL by microplate alamar blue assay; format: functional
[6] = Selectivity index, ratio of IC50 for against african green monkey VERO cells to MIC for Mycobacterium tuberculosis H37Rv; format: functional
[7] = tested on: Mycobacterium tuberculosis; assay: Antimycobacterial activity against Mycobacterium tuberculosis H37Rv at 128 ug/mL by microplate alamar blue assay; format: functional
[8] = tested on: Mycobacterium tuberculosis; assay: Antimycobacterial activity against Mycobacterium tuberculosis H37Rv at 8 ug/mL by microplate alamar blue assay; format: functional
[9] = tested on: Mycobacterium tuberculosis; assay: Antimycobacterial activity against Mycobacterium tuberculosis H37Rv at 4 ug/mL by microplate alamar blue assay; format: functional
[10] = tested on: Mycobacterium tuberculosis; assay: Antimycobacterial activity against Mycobacterium tuberculosis H37Rv at 2 ug/mL by microplate alamar blue assay; format: functional

| SMILES | MIC [1] | IC50 [2] | inhibition at 64 µg/mL [3] | inhibition at 32 µg/mL [4] | inhibition at 16 µg/mL [5] | Selectivity Index [6] | inhibition at 128 µg/mL [7] | inhibition at 8 µg/mL [8] | inhibition at 4 µg/mL [9] | inhibition at 2 µg/mL [10] |
| --- | --- | --- | --- | --- | --- | --- | --- | --- | --- | --- |
| C=C(CC[C@@H](C)[C@H]1CC[C@H]2[C@@H]3CC=C4C[C@@H](O)CC[C@]4(C)[C@H]3CC[C@]12C)C(C)C | 120 µg/mL (≈ 301 µM) | > 128 µg/mL | 40% | 43% | 33% | – | – | – | – | – |
| CC[C@@H](CC[C@@H](C)[C@H]1CC[C@H]2[C@@H]3C(C=O)=C4C[C@@H](O)CC[C@]4(C)[C@H]3CC[C@]12C)C(C)C | 3.8 µg/mL (≈ 8.86 µM) | 26.6 µg/mL (≈ 62 µM) | 99% | 99% | 98% | 7 | 99% | 99% | 97% | 29% |
| CC(C)C(=O)CC[C@@H](C)[C@H]1CC[C@H]2[C@@H]3C(C=O)=C4C[C@@H](O)CC[C@]4(C)[C@H]3CC[C@]12C | 13.6 µg/mL (≈ 32.8 µM) | 43.8 µg/mL (≈ 106 µM) | 100% | 96% | 92% | 3.2 | 99% | 83% | 67% | 52% |
| CC(C)CCC[C@@H](C)[C@H]1CC[C@H]2[C@@H]3C(C=O)=C4C[C@@H](O)CC[C@]4(C)[C@H]3CC[C@]12C | 15 µg/mL (≈ 37.4 µM) | > 128 µg/mL | 99% | 99% | 96% | >9 | 99% | 51% | 34% | 10% |
| CC(C)[C@@H](C)[C@]1(C)C[C@@H]1[C@@H](C)[C@H]1CC[C@H]2[C@@H]3C(C=O)=C4C[C@@H](O)CC[C@]4(C)[C@H]3CC[C@]12C | 12.7 µg/mL (≈ 28.8 µM) | 54.7 µg/mL (≈ 124 µM) | 99% | 98% | 96% | 4.3 | 99% | 81% | 33% | 17% |
| CC(C)[C@@H](C)CC[C@@H](C)[C@H]1CC[C@H]2[C@@H]3CC=C4C[C@@H](O)CC[C@]4(C)[C@H]3CC[C@]12C | > 128 µg/mL | > 128 µg/mL | 41% | 31% | 21% | – | 58% | 23% | 14% | 15% |
| CC(C)[C@@H](C)CC[C@@H](C)[C@H]1CC[C@H]2[C@@H]3C(C=O)=C4C[C@@H](O)CC[C@]4(C)[C@H]3CC[C@]12C | 3.9 µg/mL (≈ 9.4 µM) | 42.3 µg/mL (≈ 102 µM) | 100% | 99% | 99% | 10.8 | 99% | 97% | 94% | 39% |
| CC(C)[C@@H](C)[C@]1(C)C[C@@H]1[C@@H](C)[C@H]1CC[C@H]2[C@@H]3CC=C4C[C@@H](O)CC[C@]4(C)[C@H]3CC[C@]12C | > 128 µg/mL | > 128 µg/mL | 18% | 13% | 10% | – | 38% | – | – | – |
| CCC(CC[C@@H](C)[C@H]1CC[C@H]2[C@@H]3CC=C4C[C@@H](O)CC[C@]4(C)[C@H]3CC[C@]12C)C(C)C (single isomer, unassigned) [BETA-SITOSTEROL] | > 128 µg/mL | > 128 µg/mL | 48% | 31% | 32% | – | 45% | 7% | 8% | -1% |
| CC(C)CCC[C@@H](C)[C@H]1CC[C@H]2[C@@H]3CC=C4C[C@@H](O)CC[C@]4(C)[C@H]3CC[C@]12C [CHOLESTEROL] | > 128 µg/mL | > 128 µg/mL | 24% | 13% | 33% | – | 57% | – | – | – |
| C=C(CC[C@@H](C)[C@H]1CC[C@H]2[C@@H]3C(C=O)=C4C[C@@H](O)CC[C@]4(C)[C@H]3CC[C@]12C)C(C)C [PARGUESTEROL A] | 7.8 µg/mL (≈ 18.9 µM) | 51 µg/mL (≈ 124 µM) | 99% | 99% | 105% | 6.5 | 99% | 91% | 69% | 52% |
| CO[C@H]1/C=C/O[C@@]2(C)Oc3c(C)c(O)c4c(O)c(c(/C=N/N5CCN(C)CC5)c(O)c4c3C2=O)NC(=O)/C(C)=C\C=C\[C@H](C)[C@H](O)[C@@H](C)[C@@H](O)[C@@H](C)[C@H](OC(C)=O)[C@@H]1C [RIFAMPIN] | 0.06 µg/mL (≈ 0.0729 µM) | – | 100% | 100% | 99% | – | 100% | 94% | 73% | – |
